In data set [1] the test system is Escherichia coli. Nature of the data set: Antibacterial activity against Escherichia coli ATCC 25922 after 24 hrs by microbroth dilution method. In kind it is functional. The following applies: ATCC 25922, 24 h. Put shortly:
(§1)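 Microbroth dilution per CLSI guidelines. Organisms grown in Mueller−Hinton broth at 37 °C with shaking to log phase, pelleted, resuspended in 0.85% saline to OD625 0.1. Final inoculum 5 × 10^5 CFU/mL; triplicate; 24 h at 37 °C. OD625 read; MIC = lowest concentration completely inhibiting growth versus untreated controls.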

The test system of another data set is Pseudomonas aeruginosa. Nature of the data set: Antibacterial activity against Pseudomonas aeruginosa ATCC 27853 after 24 hrs by microbroth dilution method. In kind it is functional. The conditions noted are these: ATCC 27853, 24 h. Put shortly:
as §1

Another data set relates to Enterobacter cloacae. Nature of the data set: Antibacterial activity against Enterobacter cloacae ATCC 13047 after 24 hrs by microbroth dilution method. In kind it is functional. The following applies: ATCC 13047, 24 h. Put shortly: as §1
The subject of a further data set is Acinetobacter baumannii. Nature of the data set: Antibacterial activity against Acinetobacter baumannii ATCC 19606 after 24 hrs by microbroth dilution method. In kind it is functional. The conditions noted are these: ATCC 19606 = CIP 70.34 = JCM 6841, 24 h. Put shortly: as §1
A further data set relates to Shigella flexneri. Nature of the data set: Antibacterial activity against Shigella flexneri 2457NR517 after 24 hrs by microbroth dilution method. The class given is functional. The following applies: 2457NR517, 24 h. The essentials: (§2)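 Mueller-Hinton broth cultures grown at 37 °C with shaking to log phase, pelleted, resuspended in 0.85% saline to OD625 0.1. Broth microdilution per CLSI guidelines, final inoculum 5 × 10^5 CFU/mL, in triplicate, 24 h at 37 °C. Growth read as OD625. MIC is the lowest concentration giving complete growth inhibition versus untreated controls.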
A general note: Dilution methods test growth across graded concentrations, often in twofold steps.

A further data set relates to DU-145. In words: Cytotoxicity against human DU145 cells after 48 hrs by SRB assay. The class given is cell-based. The essentials: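 Cells cultured per ATCC protocols, seeded and grown 24 h (37 °C, 5% CO2), then treated in triplicate at final 20, 10, 5, 2.5, 1.25, 0.625 and 0.0625 μM for 48 h. Fixed with cold TCA (16% final, 4 °C, 1 h), stained with SRB in 1% acetic acid, dye solubilized in 10 mM Tris base, A560 read. IC50 derived; study in duplicate.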

The subject of a further data set is Klebsiella pneumoniae. Nature of the data set: Antibacterial activity against Klebsiella pneumoniae NR15410 after 24 hrs by microbroth dilution method. In kind it is functional. The conditions noted are these: NR15410, 24 h. The essentials:
as §1

Data set [2] concerns Staphylococcus epidermidis. Nature of the data set: Antibacterial activity against Staphylococcus epidermidis ATCC 12384 after 24 hrs by microbroth dilution method. In kind it is functional. The following applies: ATCC 12384, 24 h. The essentials: as §1
The test system of data set [3] is Staphylococcus aureus. Nature of the data set: Antibacterial activity against methicillin-resistant Staphylococcus aureus A960649 after 24 hrs by microbroth dilution method. In kind it is functional. The conditions noted are these: A960649, 24 h. The essentials: as §2
For another data set, the system named is Enterococcus faecium. In words: Antibacterial activity against Enterococcus faecium BM4105RF after 24 hrs by microbroth dilution method. The class given is functional. Put shortly:
as §2

Another data set has as its system Citrobacter freundii. In words: Antibacterial activity against Citrobacter freundii 4747CFAA after 24 hrs by microbroth dilution method. In kind it is functional. Put shortly: as §1
Data set [4] relates to Staphylococcus aureus. In words: Antibacterial activity against methicillin-resistant Staphylococcus aureus 33591 after 24 hrs by microbroth dilution method. In kind it is functional. The conditions noted are these: Staphylococcus aureus, 33591, 24 h. Put shortly: as §2
Data set [5] relates to Escherichia coli. In words: Inhibition of Escherichia coli DNA gyrase using relaxed plasmid pBAD-GFPuv as substrate after 30 mins by agarose gel electrophoresis.
The subject of data set [6] is Escherichia coli. Nature of the data set: Inhibition of Escherichia coli RNA topoisomerase-1 using circular RNA as substrate 10 uM after 1.5 hrs by SDS-PAGE analysis. Put shortly:
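10 nM E. coli topoisomerase I premixed with reaction buffer and inhibitor diluted in DMSO, then circular RNA substrate added; 1.5 h incubation. Stopped with proteinase K/SDS/EDTA buffer. Trefoil RNA knot product separated from circular substrate on 15% TBE−urea gels and detected by phosphorimaging. DMSO-only control included.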

For the next data set, the system named is Enterococcus faecalis. In words: Antibacterial activity against Enterococcus faecalis ATCC 29212 after 24 hrs by microbroth dilution method. The class given is functional. The conditions noted are these: ATCC 29212, 24 h. The essentials: as §1
In data set [7] the test system is Staphylococcus aureus. Nature of the data set: Antibacterial activity against Staphylococcus aureus ATCC 29213 after 24 hrs by microbroth dilution method. The following applies: ATCC 29213, 24 h. In kind it is functional. Put shortly: as §1
In data set [8] the test system is Escherichia coli. In words: Antibacterial activity against Escherichia coli K-12 after 24 hrs by microbroth dilution method. The class given is functional. The conditions noted are these: K-12, 24 h. The essentials:
as §1

The subject of data set [9] is Staphylococcus aureus. In words: Antibacterial activity against Staphylococcus aureus ATCC 33591 after 24 hrs by microbroth dilution method. In kind it is functional. The following applies: ATCC 33591, 24 h. Put shortly:
as §1

Data set [10] relates to Escherichia coli. In words: Inhibition of Escherichia coli RNA topoisomerase 1 using circular RNA as substrate up to 80 uM after 1.5 hrs by SDS-PAGE analysis. Put shortly: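 E. coli topoisomerase I (10 nM) premixed in reaction buffer with inhibitor diluted in DMSO, then circular RNA substrate added; 1.5 h. DMSO-only control included. Final inhibitor 2.5 to 80 μM. Stopped with proteinase K/SDS/EDTA. Trefoil RNA knot product resolved from substrate on 15% TBE-urea gels and detected by autoradiography.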

Data set [11] can be described thus: Binding affinity to dA60.dT60 B-DNA duplex (unknown origin) assessed as induction of biphasic transition at <5 uM by UV-vis spectrophotometric analysis.
The nature of data set [12]: Inhibition of Escherichia coli DNA topoisomerase 1 using plasmid pBAD-GFPuv as substrate after 15 mins by agarose gel electrophoresis. Put shortly:
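E. coli topoisomerase I at 6 nM relaxing 150 ng supercoiled pBAD-GFPuv. 15 min at 37 °C, phenol-stopped, 1% agarose gel, ethidium stain. IC50 is the concentration leaving 50% DNA supercoiled; three independent determinations.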

A short description of data set [13]: Binding affinity to dA60.dT60 B-DNA duplex (unknown origin) assessed as change in melting temperature at 10 uM by UV-vis spectrophotometric analysis. The essentials:
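UV melting of dA60·dT60 at 1 μM/duplex with compound at 10 μM. Buffer 10 mM sodium cacodylate, 0.1 mM EDTA, 100 mM NaCl, pH 7.0; duplex pre-annealed from 95 °C. Compound stocks in DMSO diluted into buffer. Heating at 0.2 °C/min, monitored at 260 nm, points every 1.0 °C; Tm taken from derivatives.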

The target in another data set is T1, DNA topoisomerase 1 (Homo sapiens, UniProt P11387).
T1 sequence (P11387 whole entry): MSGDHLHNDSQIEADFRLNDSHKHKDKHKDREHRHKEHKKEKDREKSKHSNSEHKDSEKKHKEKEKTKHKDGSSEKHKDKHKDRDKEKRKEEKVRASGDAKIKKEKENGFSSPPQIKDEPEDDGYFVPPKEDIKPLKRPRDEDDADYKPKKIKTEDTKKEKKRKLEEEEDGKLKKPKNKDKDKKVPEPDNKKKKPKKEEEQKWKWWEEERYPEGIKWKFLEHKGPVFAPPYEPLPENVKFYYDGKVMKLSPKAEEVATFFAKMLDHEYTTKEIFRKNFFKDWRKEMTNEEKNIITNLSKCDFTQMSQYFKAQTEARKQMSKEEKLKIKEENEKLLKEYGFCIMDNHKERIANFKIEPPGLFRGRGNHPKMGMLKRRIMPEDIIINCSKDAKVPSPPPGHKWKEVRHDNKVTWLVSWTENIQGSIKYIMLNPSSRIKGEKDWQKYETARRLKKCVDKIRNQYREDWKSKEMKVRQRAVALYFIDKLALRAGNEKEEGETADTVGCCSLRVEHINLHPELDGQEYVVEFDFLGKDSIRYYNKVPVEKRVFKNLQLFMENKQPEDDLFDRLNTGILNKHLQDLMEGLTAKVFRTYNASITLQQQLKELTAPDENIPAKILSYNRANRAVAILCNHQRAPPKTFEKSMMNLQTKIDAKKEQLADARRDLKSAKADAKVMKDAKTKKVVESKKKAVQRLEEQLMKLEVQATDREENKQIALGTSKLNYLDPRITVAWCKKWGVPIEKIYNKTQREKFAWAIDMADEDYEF
Nature of the data set: Inhibition of human DNA topoisomerase 1 using plasmid pBAD-GFPuv as substrate after 30 mins by agarose gel electrophoresis.

≈ marks a conversion by molar mass, not a printed value. Calls of active or inactive are those of the source. The rule behind the calls is not given here.

What is called MIC is the lowest concentration that inhibits growth of the organism. For orientation: IC50 means the midpoint of a concentration-inhibition curve. A higher IC50 goes with weaker potency. `C#CCCCCCCCCCOc1ccc(-c2nc3ccc(-c4nc5ccc(N6CCN(C)CC6)cc5[nH]4)cc3[nH]2)cc1`: the minimal inhibitory concentration (MIC) was 16 µg/mL (≈ 27.8 µM) in the data set with Escherichia coli [1]; 16 µg/mL (≈ 27.8 µM) with Pseudomonas aeruginosa; above 32 µg/mL with Enterobacter cloacae; above 32 µg/mL with Acinetobacter baumannii; above 32 µg/mL against Shigella flexneri; above 32 µg/mL against Klebsiella pneumoniae. Further, the MIC (in data set [2]; with Staphylococcus aureus [3]; against Enterococcus faecium; with Citrobacter freundii; in the data set with Staphylococcus aureus [4]) was above 32 µg/mL in each case. In the data set with DU-145 (Homo sapiens, DU-145, 48 h), this compound had an IC50 above 10 µM. Moreover, the inhibition entry in the data set on Escherichia coli [5] was “inactive”. The inhibition entry in the data set on Escherichia coli [6] is “Active”.

Take `CCOc1ccc(-c2nc3cc(-c4nc5cc(N6CCN(C)CC6)ccc5[nH]4)ccc3[nH]2)cc1`: the minimal inhibitory concentration (MIC) in the data set on Enterococcus faecalis was 16 to 32 µg/mL (≈ 35.4 to 70.7 µM); in the data set with Escherichia coli [1], 16 µg/mL (≈ 35.4 µM); against Pseudomonas aeruginosa, 16 µg/mL (≈ 35.4 µM); against Staphylococcus aureus [7] it was 2 to 4 µg/mL (≈ 4.42 to 8.84 µM); against Escherichia coli [8] it was 16 µg/mL (≈ 35.4 µM); against Staphylococcus aureus [9], 2 to 4 µg/mL (≈ 4.42 to 8.84 µM). Further, the minimal inhibitory concentration (MIC) is 4 µg/mL (≈ 8.84 µM) in the data set on Enterobacter cloacae; 8 µg/mL (≈ 17.7 µM) in the data set with Acinetobacter baumannii; 1 to 2 µg/mL (≈ 2.21 to 4.42 µM) with Shigella flexneri; 1 µg/mL (≈ 2.21 µM) in [2]; 0.5 µg/mL (≈ 1.1 µM) in the data set with Staphylococcus aureus [3]; 0.3 µg/mL (≈ 0.663 µM) with Enterococcus faecium. In the data set on Staphylococcus aureus [4], this compound came in with an MIC of 1 µg/mL (≈ 2.21 µM). In the data set with Escherichia coli [10], the inhibition entry was “inactive”.

In general, ΔTm refers to the shift of the melting midpoint relative to a reference. Take `C#CCOCCCCCCCCOc1ccc(-c2nc3ccc(-c4nc5ccc(N6CCN(C)CC6)cc5[nH]4)cc3[nH]2)cc1`: in [11], the result was Active. The MIC in the data set with Enterococcus faecalis was 16 to 32 µg/mL (≈ 27.1 to 54.2 µM); in the data set with Escherichia coli [1], 16 to 32 µg/mL (≈ 27.1 to 54.2 µM); against Pseudomonas aeruginosa it was 16 to 32 µg/mL (≈ 27.1 to 54.2 µM); in the data set with Staphylococcus aureus [7], above 32 µg/mL; in the data set with Escherichia coli [8] it was 2 to 4 µg/mL (≈ 3.39 to 6.77 µM); in the data set on Staphylococcus aureus [9] it was 16 to 32 µg/mL (≈ 27.1 to 54.2 µM). Also, the MIC against Enterobacter cloacae was above 32 µg/mL; in the data set on Acinetobacter baumannii, above 32 µg/mL; against Shigella flexneri, above 38 µg/mL; against Klebsiella pneumoniae, above 32 µg/mL; in data set [2] it was above 32 µg/mL; against Staphylococcus aureus [3], above 32 µg/mL. Moreover, the MIC with Enterococcus faecium, in the data set with Citrobacter freundii and against Staphylococcus aureus [4] was above 32 µg/mL in each case. The half-inhibitory concentration (IC50) in data set [12] was 2.8 µM; against DNA topoisomerase 1, above 50 µM. Further, the ΔTm in data set [13] amounted to 13.1 °C. For the same compound, in the data set with DU-145 (human, du-145, 48 h), the Activity result was “Toxic”. In the data set on Escherichia coli [6], the inhibition entry is “Active”.

The values are drawn from ChEMBL document CHEMBL4014329, “Selective Inhibition of Escherichia coli RNA and DNA Topoisomerase I by Hoechst 33258 Derived Mono- and Bisbenzimidazoles” (J Med Chem, 2017).
